The values that follow come from ChEMBL document CHEMBL1221237, “Synthesis of N-aryl-3-(indol-3-yl)propanamides and their immunosuppressive activities” (Bioorg Med Chem Lett, 2010).

Series [1] addresses Vascular endothelial growth factor receptor 2 (Homo sapiens, UniProt P35968). The experiment in a line: Inhibition of recombinant KDR after 1 hr. An outline of the steps: (§1)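 Recombinant kinase with substrate and 10 μM ATP, 1 h incubation. Compound at 10 final concentrations, 3.16 nM-100 μM. Activity read by AlphaScreen Protein-A detection after bead-mix stop; IC50 derived.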

The target of series [2] is Tyrosine-protein kinase JAK2 (Homo sapiens, UniProt O60674). The series is described as follows: Inhibition of recombinant JAK2 after 1 hr. An outline of the steps:
as §1

Series [3] is described as follows: (§2) Immunosuppressive activity in C57BL/6 mouse splenocytes assessed as inhibition of cell proliferation after 72 hrs by MTT assay. Format: functional, cell-based. The settings on record: C57BL/6, Splenocyte. An outline of the steps:
(§3)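 Splenocytes pooled from two spleens of 8-week-old female C57BL/6 mice, red cells lysed with 20 mM Tris-HCl/140 mM NH4Cl, seeded 1.5×10^5/well. Stimulated with 1 μg/mL ConA, compounds diluted from DMSO into RPMI with 10% FCS and 50 μM mercaptoethanol. 72 h at 37 °C, 5% CO2. MTT 4 h, OD 570 nm, sextuplicate. Inhibition = (control OD − treated OD)/control OD × 100.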

The nature of series [4]: Inhibition of recombinant ERK after 1 hr. An outline of the steps:
as §1

For series [5], the system named is Mus musculus. The series is described as follows: Immunosuppressive activity in delayed-type hypersensitivity BALB/C mouse model assessed as inhibition of sheep RBC-induced foot-pad swelling at 50 to 120 mg/kg, po qd for 5 days measured after 24 hrs last post dose. The note with it: dose mg/kg 50-120. Format: functional. An outline of the steps:
(§4)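 Groups of five female BALB/c mice, 8-9 weeks old, primed iv with 5×10^6 SRBC in PBS. Compound in olive oil given orally daily for 5 days, from priming to challenge. Day 4: 3-4×10^8 SRBC into right hind footpad, PBS into left. Swelling difference read 24 h later; inhibition taken against untreated controls. Mean ± SEM, Dunnett test.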

For series [6], the target named is Tyrosine-protein kinase ABL1 (Homo sapiens, UniProt P00519). The series is described as follows: Inhibition of recombinant c-Abl after 1 hr. An outline of the steps: as §1
The target in series [7] is Homeodomain-interacting protein kinase 1 (Homo sapiens, UniProt Q86Z02). The experiment in a line: Inhibition of recombinant HIPK1 after 1 hr. An outline of the steps:
as §1

Series [8] deals with Tyrosine-protein kinase Yes (Homo sapiens, UniProt P07947). The experiment in a line: Inhibition of recombinant YES after 1 hr. An outline of the steps:
as §1

Series [9] concerns the target T1, Aurora kinase A (Homo sapiens, UniProt O14965).
T1 sequence (O14965 whole entry): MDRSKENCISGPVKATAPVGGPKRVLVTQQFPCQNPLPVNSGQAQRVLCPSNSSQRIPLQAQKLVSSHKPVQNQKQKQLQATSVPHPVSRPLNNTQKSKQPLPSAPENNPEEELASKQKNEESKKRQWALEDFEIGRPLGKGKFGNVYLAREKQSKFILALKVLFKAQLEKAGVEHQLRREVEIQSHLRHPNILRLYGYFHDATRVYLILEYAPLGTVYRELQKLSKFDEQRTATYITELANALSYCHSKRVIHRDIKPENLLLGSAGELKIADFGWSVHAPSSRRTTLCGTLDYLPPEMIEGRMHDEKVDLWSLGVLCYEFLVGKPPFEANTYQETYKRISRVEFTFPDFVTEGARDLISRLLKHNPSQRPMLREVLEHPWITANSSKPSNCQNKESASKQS
The series is described as follows: Inhibition of recombinant aurora A after 1 hr. An outline of the steps:
as §1

The target in series [10] is High affinity nerve growth factor receptor (Homo sapiens, UniProt P04629). The experiment in a line: Inhibition of recombinant TrkA after 1 hr. An outline of the steps:
as §1

The target of series [11] is T2, Tyrosine-protein kinase JAK3 (Homo sapiens, UniProt P52333).
T2 sequence (P52333 whole entry): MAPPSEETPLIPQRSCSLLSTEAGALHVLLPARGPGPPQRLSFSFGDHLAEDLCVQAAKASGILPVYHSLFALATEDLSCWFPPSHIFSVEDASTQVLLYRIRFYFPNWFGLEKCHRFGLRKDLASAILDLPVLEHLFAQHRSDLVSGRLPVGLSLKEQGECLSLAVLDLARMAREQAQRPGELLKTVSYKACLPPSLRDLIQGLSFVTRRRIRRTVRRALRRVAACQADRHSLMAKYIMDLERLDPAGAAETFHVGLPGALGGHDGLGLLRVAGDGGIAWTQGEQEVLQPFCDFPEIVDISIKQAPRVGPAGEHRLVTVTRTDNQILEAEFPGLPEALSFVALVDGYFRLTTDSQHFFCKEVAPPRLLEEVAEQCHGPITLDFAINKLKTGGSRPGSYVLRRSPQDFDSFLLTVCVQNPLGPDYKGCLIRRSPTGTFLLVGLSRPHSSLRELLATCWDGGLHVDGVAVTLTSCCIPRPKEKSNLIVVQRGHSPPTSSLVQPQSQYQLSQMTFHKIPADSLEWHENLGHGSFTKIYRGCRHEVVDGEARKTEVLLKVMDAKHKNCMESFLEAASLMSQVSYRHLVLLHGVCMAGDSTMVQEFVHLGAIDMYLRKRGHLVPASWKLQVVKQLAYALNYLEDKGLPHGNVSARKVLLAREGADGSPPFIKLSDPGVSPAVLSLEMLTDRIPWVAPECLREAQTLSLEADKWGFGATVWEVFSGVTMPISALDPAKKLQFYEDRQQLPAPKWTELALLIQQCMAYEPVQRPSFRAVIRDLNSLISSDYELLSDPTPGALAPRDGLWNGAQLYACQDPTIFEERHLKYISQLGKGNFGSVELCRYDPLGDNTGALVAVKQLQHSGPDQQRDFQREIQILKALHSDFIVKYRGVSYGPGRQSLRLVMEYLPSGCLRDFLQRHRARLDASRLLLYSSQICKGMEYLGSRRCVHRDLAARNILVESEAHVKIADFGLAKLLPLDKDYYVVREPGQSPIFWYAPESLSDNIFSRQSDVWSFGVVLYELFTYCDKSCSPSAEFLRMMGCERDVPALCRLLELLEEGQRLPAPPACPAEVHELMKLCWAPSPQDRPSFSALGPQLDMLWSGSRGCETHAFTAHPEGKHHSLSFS
The series is described as follows: Inhibition of recombinant JAK3 after 1 hr. An outline of the steps: as §1

Series [12] is described as follows: (§5) Immunosuppressive activity in C57BL/6 mouse splenocytes assessed as inhibition of concanavalin A-induced cell proliferation at 90 uM after 72 hrs by MTT assay. The class given is functional. The settings on record: C57BL/6, Splenocyte. An outline of the steps: as §3
The target of series [13] is Serine/threonine-protein kinase pim-1 (Homo sapiens, UniProt P11309). The series is described as follows: Inhibition of recombinant Pim1 after 1 hr. An outline of the steps:
as §1

Series [14] can be described thus: (§6) Immunosuppressive activity in C57BL/6 mouse splenocytes assessed as inhibition of concanavalin A-induced cell proliferation at 30 uM after 72 hrs by MTT assay. The settings on record: C57BL/6, Splenocyte. The class given is functional. An outline of the steps:
as §3

In series [15] the test system is Mus musculus. The experiment in a line: Immunosuppressive activity in delayed-type hypersensitivity po dosed BALB/C mouse model assessed as inhibition of sheep RBC-induced foot-pad swelling administered qd for 5 days measured after 24 hrs last post dose. Format: functional, organism-based. An outline of the steps: as §4
Series [16] relates to Mus musculus. The experiment in a line: Acute toxicity in BALB/C mouse at 50 to 120 mg/kg, po qd for 5 days. The class given is organism-based. Further details: dose 50-120 mg/kg, route oral. The note with it: in vivo, 120 h. An outline of the steps: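 Female BALB/C mice, 8-9 weeks old, groups of five. Dosed orally once daily for 5 days in olive oil, from priming to challenge, within a DTH study: primed iv with 5×10^6 SRBC, footpad challenge with SRBC on day 4. Acute toxicity judged by observation against untreated control mice over the 5-day treatment.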

A short description of series [17]: Cytotoxicity in C57BL/6 mouse splenocytes assessed as reduction of cell viability at 90 uM after 48 hrs by MTT assay. Format: cell-based. The settings on record: splenocyte.
In series [18] the test system is Splenocyte. The series is described as §2. The class given is functional, cell-based. An outline of the steps: as §3
Series [19] deals with Mus musculus. The experiment in a line: Immunosuppressive activity in delayed-type hypersensitivity BALB/C mouse model assessed as inhibition of sheep RBC-induced foot-pad swelling at 50 mg/kg, po qd for 5 days measured after 24 hrs last post dose. On the set-up: dose 50 mg/kg. The class given is functional, organism-based. An outline of the steps:
as §4

Series [20] relates to Splenocyte. Described as §6. Format: functional. An outline of the steps:
as §3

The subject of series [21] is Splenocyte. The description is as §5. The class given is functional. An outline of the steps: as §3

Activity calls are given as the source filed them. The calls are words filed in the database; no cut-off is given here. Bounds are passed on as bounds.

Chain of Vascular endothelial growth factor receptor 2 (P35968 whole entry): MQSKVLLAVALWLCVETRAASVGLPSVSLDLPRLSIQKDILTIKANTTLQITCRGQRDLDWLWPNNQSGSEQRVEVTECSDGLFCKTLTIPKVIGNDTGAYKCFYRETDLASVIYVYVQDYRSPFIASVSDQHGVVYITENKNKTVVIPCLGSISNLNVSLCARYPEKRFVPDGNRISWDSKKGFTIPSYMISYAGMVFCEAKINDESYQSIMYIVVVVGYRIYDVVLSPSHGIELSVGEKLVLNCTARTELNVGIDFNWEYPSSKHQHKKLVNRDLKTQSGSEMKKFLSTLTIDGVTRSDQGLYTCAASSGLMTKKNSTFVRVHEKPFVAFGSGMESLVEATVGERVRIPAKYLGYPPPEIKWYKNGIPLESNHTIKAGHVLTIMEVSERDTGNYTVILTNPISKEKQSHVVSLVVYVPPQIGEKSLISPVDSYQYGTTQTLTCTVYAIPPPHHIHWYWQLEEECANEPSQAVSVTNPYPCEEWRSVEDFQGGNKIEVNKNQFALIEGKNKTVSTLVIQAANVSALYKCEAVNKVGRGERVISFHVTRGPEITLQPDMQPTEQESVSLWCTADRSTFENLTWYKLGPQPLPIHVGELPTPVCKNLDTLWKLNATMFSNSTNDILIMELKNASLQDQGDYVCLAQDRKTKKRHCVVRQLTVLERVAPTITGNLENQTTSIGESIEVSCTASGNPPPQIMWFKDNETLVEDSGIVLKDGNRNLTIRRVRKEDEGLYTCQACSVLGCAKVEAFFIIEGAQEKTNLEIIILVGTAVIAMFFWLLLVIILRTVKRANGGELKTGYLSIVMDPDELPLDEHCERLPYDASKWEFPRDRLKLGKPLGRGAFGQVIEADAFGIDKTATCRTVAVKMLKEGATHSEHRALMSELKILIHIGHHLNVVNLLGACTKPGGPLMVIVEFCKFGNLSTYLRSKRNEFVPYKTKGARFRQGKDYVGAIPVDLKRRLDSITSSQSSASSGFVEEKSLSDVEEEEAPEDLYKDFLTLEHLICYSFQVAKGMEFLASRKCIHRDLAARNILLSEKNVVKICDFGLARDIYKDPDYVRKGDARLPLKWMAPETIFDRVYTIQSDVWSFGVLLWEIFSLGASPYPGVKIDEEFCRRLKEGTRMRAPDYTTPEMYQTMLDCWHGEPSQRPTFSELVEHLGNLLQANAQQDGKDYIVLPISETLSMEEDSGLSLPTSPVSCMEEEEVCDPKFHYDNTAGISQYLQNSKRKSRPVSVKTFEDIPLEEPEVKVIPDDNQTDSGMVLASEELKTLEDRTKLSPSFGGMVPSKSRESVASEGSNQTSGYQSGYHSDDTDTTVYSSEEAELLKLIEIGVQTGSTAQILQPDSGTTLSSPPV
Chain of Tyrosine-protein kinase JAK2 (O60674 whole entry): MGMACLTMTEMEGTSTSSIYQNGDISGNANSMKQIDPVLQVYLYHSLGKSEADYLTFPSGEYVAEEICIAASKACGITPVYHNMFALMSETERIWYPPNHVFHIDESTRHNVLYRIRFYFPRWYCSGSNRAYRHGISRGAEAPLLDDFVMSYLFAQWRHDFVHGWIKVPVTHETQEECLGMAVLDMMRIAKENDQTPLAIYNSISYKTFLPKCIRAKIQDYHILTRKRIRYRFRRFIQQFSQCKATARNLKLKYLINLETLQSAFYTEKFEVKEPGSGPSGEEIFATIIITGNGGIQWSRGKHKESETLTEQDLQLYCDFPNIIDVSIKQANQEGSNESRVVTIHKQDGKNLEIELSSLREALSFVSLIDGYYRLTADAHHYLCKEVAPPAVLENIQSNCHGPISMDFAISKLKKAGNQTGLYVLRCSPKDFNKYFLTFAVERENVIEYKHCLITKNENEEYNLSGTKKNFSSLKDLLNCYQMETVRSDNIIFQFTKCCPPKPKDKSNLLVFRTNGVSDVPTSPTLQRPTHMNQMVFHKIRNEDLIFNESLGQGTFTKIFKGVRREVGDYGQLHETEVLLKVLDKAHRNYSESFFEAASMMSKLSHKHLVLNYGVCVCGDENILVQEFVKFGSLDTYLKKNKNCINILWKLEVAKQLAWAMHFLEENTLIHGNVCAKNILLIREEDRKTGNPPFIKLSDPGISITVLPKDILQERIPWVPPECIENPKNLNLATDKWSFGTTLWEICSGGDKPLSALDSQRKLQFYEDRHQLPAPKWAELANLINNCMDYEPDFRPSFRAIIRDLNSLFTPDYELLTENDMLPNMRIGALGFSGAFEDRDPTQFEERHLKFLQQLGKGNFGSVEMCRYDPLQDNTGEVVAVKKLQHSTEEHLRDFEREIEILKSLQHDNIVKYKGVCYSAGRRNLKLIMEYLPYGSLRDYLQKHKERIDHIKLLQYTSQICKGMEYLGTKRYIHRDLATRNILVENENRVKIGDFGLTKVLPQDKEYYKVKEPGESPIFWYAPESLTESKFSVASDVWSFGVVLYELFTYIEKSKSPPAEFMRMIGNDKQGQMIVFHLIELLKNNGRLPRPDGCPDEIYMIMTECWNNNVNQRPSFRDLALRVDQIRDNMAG
Chain of Tyrosine-protein kinase Yes (P07947 whole entry): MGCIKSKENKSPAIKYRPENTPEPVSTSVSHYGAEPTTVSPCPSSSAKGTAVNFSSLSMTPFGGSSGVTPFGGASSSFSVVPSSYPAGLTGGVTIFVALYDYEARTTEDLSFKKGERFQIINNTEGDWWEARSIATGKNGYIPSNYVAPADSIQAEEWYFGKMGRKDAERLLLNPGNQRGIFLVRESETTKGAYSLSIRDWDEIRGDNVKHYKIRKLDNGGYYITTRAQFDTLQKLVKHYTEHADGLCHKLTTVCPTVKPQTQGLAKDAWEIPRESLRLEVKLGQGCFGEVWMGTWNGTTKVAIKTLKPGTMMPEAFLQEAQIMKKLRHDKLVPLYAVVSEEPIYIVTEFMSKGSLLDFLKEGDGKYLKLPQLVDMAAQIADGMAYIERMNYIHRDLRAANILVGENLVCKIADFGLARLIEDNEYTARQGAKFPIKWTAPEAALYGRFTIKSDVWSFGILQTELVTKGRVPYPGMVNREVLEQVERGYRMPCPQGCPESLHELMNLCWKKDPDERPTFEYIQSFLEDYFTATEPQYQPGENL
Chain of High affinity nerve growth factor receptor (P04629 whole entry): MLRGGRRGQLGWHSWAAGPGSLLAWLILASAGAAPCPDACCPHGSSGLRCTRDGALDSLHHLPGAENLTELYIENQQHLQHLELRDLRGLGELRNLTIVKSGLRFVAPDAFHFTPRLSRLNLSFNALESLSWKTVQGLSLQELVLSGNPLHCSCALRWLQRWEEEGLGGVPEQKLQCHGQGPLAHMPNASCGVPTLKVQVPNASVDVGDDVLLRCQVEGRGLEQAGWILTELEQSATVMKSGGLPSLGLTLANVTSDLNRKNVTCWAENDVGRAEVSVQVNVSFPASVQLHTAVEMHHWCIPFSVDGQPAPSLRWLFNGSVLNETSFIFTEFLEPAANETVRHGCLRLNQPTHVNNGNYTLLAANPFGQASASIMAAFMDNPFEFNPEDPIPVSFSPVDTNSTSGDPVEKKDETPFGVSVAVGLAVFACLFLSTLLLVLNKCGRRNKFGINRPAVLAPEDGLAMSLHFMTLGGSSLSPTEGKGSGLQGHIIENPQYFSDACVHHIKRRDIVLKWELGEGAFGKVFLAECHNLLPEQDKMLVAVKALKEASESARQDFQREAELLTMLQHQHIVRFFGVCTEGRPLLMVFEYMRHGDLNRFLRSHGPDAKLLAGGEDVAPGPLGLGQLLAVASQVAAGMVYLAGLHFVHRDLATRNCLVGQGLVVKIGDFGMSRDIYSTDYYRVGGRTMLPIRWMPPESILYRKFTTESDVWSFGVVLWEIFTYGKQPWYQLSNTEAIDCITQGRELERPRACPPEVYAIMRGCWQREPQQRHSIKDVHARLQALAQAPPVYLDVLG
Chain of Serine/threonine-protein kinase pim-1 (P11309 whole entry): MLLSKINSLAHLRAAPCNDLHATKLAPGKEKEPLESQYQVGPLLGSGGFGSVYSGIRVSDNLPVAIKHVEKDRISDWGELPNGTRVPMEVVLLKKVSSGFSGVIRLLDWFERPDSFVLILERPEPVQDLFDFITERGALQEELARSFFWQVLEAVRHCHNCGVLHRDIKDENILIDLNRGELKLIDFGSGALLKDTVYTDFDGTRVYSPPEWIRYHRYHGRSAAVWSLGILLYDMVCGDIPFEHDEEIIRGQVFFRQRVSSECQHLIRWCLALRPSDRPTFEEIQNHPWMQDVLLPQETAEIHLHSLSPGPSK

For `O=C(CCc1cn(Cc2ccc(Cl)cc2)c2ccccc12)Nc1ccncc1`, the IC50 in series [1] is 26 µM; in [2] it was 134 µM; in series [3], 17 µM; in series [4], over 100 µM; in [6] it was over 100 µM; in series [7], over 100 µM. The IC50 in [8] was 30 µM; in series [9], over 100 µM; in series [10], over 100 µM; in [11], 52 µM; in [13], over 100 µM. Also, the “inhibition (INH)” value in series [5] was found to be 69%. Also, the inhibition at 90 µM in series [12] was 87%. Moreover, the inhibition at 30 µM in [14] was determined as 19%.
Regarding `N#Cc1ccc(NC(=O)CCc2cn(Cc3ccc(Cl)cc3)c3ccccc23)cc1`, the inhibition at 90 µM in series [12] was determined as 78%. Moreover, the inhibition at 30 µM in series [14] worked out at 30%.
`O=C(CCc1cn(Cc2ccc(Cl)cc2)c2ccccc12)Nc1ccc([N+](=O)[O-])cc1`: the inhibition entry in series [15] and in series [18] was “Dose-dependent effect” each time. Besides, the Activity result in series [16] and in series [17] was “Non-toxic” each time. The IC50 in [1] is 33.2 µM; in series [2], 107 µM; in series [3], 19.8 µM; in series [4], over 100 µM; in series [6], over 100 µM; in [7], over 100 µM. For the same molecule, the IC50 in series [8] was 38.1 µM; in [9], over 100 µM; in series [10] it was over 100 µM; in [11] it was 34.2 µM; in series [13], over 100 µM. Moreover, in [12], the inhibition at 90 µM amounted to 92%. For the same molecule, the inhibition result in [19] was “Active”. Further, the inhibition at 30 µM in series [14] turned out to be 87%.
For the molecule `O=C(CCc1cn(Cc2ccc(Cl)cc2)c2ccccc12)Nc1cccnc1`, in series [12], the inhibition at 90 µM came out at 40%. Also, the inhibition at 30 µM in [14] came out at 28%.
Take `O=C(CCc1cn(Cc2ccc(Cl)cc2)c2ccccc12)Nc1ccccn1`: the inhibition at 90 µM in [12] was 26%. The inhibition result in series [20] was “inactive”.
As for `O=C(CCc1cn(Cc2ccc(Cl)cc2)c2ccccc12)Nc1ccccc1`, the inhibition result in series [21] and in series [20] was “inactive” each time.
On to `O=C(CCc1cn(Cc2ccc(Cl)cc2)c2ccccc12)Nc1ccc2ncccc2c1`, for which, in [12], the inhibition at 90 µM came out at 86%. Also, the inhibition result in series [20] was “inactive”.
`O=C(CCc1cn(Cc2ccc(Cl)cc2)c2ccccc12)Nc1cccc2ncccc12`: the inhibition entry in [21] and in series [20] was “inactive” throughout.
For the molecule `O=C(CCc1cn(Cc2ccc(Cl)cc2)c2ccccc12)Nc1ccc(C(F)(F)F)cc1`, in series [12], the inhibition at 90 µM was 18%.
Take `O=C(CCc1cn(Cc2ccc(Cl)cc2)c2ccccc12)Nc1ccnc2ccccc12`: the inhibition at 90 µM in series [12] was determined as 37%. Also, in series [14], the inhibition at 30 µM is 20%.
`Nc1ccc(NC(=O)CCc2cn(Cc3ccc(Cl)cc3)c3ccccc23)cc1`: the inhibition entry in [21] and in [20] was “inactive” in each case.
For the molecule `O=C(CCc1cn(Cc2ccc(Cl)cc2)c2ccccc12)Nc1cccc2cnccc12`, the inhibition at 90 µM in [12] was 17%. For the same molecule, the inhibition result in series [20] is “inactive”.
